# pEC50, pIC50: −log10 of the molar value. The source made the active and inactive calls. The calls are words filed in the database; no cut-off is given here.
# Key:
# [1] = Cytotoxicity against human HepG2/C3A cells after 48 hrs by MTT assay; assay type: functional, cell-based
# [2] = biological target: T1, Hepatocyte nuclear factor 4-alpha (Homo sapiens, UniProt P41235); experiment: Agonist activity at human full length HNF4alpha nuclear receptor expressed in human HepG2/C3A cells co-transfected with LexADBD assessed as increase in transcriptional activity after 16 hrs by beta-galactosidase one hybrid assay; assay type: functional, cell-based
# T1 sequence (P41235 whole entry): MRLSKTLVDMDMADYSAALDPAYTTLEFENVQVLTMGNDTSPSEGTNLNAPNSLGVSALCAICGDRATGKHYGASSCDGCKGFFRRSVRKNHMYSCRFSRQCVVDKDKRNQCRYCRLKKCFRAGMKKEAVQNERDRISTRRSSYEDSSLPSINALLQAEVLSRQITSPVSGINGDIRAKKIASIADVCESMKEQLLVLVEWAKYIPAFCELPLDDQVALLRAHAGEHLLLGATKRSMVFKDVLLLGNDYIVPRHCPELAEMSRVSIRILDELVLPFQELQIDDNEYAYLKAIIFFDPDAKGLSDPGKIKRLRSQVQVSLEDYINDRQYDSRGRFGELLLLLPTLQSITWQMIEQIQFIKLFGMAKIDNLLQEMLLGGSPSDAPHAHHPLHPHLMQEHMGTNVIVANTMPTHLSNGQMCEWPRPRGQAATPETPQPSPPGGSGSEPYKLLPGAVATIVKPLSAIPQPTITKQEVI
# Outline: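 Yeast one-hybrid with LexA DNA-binding domain fusions of HNF4α (full length, AF-1-deleted, or LBD lacking F domain). Increasing compound concentrations applied to yeast for 16 h, then β-galactosidase assay. EC50 taken from the dose–response curves.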
# [3] = biological target: T2, Hepatocyte nuclear factor 4-alpha (Homo sapiens) (UniProt P41235); experiment: Agonist activity at human full length HNF4alpha nuclear receptor expressed in human HepG2/C3A cells co-transfected with LexADBD assessed as increase in transcriptional activity at 100 uM by beta-galactosidase one hybrid assay relative to control; assay type: functional, cell-based
# T2 sequence (whole entry): T1 sequence (P41235 whole entry)
# [4] = biological target: T2, Hepatocyte nuclear factor 4-alpha (Homo sapiens); experiment: Agonist activity at human full length HNF4alpha nuclear receptor expressed in human HepG2/C3A cells co-transfected with LexADBD assessed as increase in transcriptional activity at 9.3 uM by beta-galactosidase one hybrid assay relative to control; assay type: functional, cell-based
# [5] = biological target: T2, Hepatocyte nuclear factor 4-alpha (Homo sapiens); experiment: Agonist activity at human HNF4alpha7 nuclear receptor LBDdetaF expressed in human HepG2/C3A cells co-transfected with LexADBD assessed as increase in transcriptional activity after 16 hrs by beta-galactosidase one hybrid assay; assay type: functional, cell-based
# [6] = biological target: T2, Hepatocyte nuclear factor 4-alpha (Homo sapiens); experiment: Agonist activity at AF1 deleted human HNF4alpha7 nuclear receptor expressed in human HepG2/C3A cells co-transfected with LexADBD assessed as increase in transcriptional activity after 16 hrs by beta-galactosidase one hybrid assay; assay type: functional, cell-based
# [7] = biological target: T2, Hepatocyte nuclear factor 4-alpha (Homo sapiens); experiment: Agonist activity at human full length HNF4alpha nuclear receptor expressed in human HepG2/C3A cells co-transfected with LexADBD assessed as increase in transcriptional activity at 12.5 uM by beta-galactosidase one hybrid assay relative to control; assay type: functional, cell-based
# [8] = system: HepG2/C3A; experiment: Enhancement of beta-galactosidase activity in human HepG2/C3A cells transfected with Gal4 assessed as increase in transcriptional activity after 16 hrs; assay type: functional, cell-based
# [9] = system: HepG2/C3A; experiment: Enhancement of beta-galactosidase activity in human HepG2/C3A cells transfected with LexACOUP-TFII assessed as increase in transcriptional activity after 16 hrs; assay type: functional, cell-based
# [10] = system: HepG2/C3A; experiment: Enhancement of beta-galactosidase activity in human HepG2/C3A cells transfected with estrogen receptor assessed as increase in transcriptional activity after 16 hrs; assay type: functional, cell-based
# [11] = biological target: T2, Hepatocyte nuclear factor 4-alpha (Homo sapiens); experiment: Activation of HNFalpha transcriptional activity in human […] cells transfected with ApoB-luc assessed as activation of luciferase reporter gene after 24 hrs; assay type: cell-based
# Outline: (§1)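 HepG2C3A cells seeded at 6 × 10⁴/well in DMEM, transfected 24 h later (JetPEI) with 800 ng total DNA: 250 ng ApoB-Luc or ApoCIII-Luc reporter, 250 ng β-galactosidase plasmid, HNF4α expression vector. Treated 24 h (DMSO 0.5% control). Luciferase read in lysate supernatant and normalised to β-gal (4-MUG fluorescence, ex 365/em 450 nm). Fold induction vs DMSO. At least three independent experiments, in triplicate.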
# [12] = biological target: T2, Hepatocyte nuclear factor 4-alpha (Homo sapiens); experiment: Activation of HNFalpha transcriptional activity in human […] cells transfected with ApoCIII-luc assessed as activation of luciferase reporter gene after 24 hrs; assay type: cell-based; outline: as §1
# [13] = biological target: T2, Hepatocyte nuclear factor 4-alpha (Homo sapiens); experiment: Agonist activity at human full length HNF4alpha nuclear receptor expressed in human HepG2/C3A cells co-transfected with LexADBD assessed as increase in transcriptional activity at 18.7 uM by beta-galactosidase one hybrid assay relative to control; assay type: functional, cell-based
# [14] = biological target: T2, Hepatocyte nuclear factor 4-alpha (Homo sapiens); experiment: Stabilization of thermal denaturation-induced conformational change in human HNF4alpha nuclear receptor ligand binding domain assessed as change in transition temperature by thermofluor assay
# Outline: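 Human HNF4α LBD (aa 133–368), 6xHis-tagged, expressed in E. coli, purified under denaturing conditions, renatured and TEV-cleaved (apo). Protein at 0.3 mg/mL in 20 mM Tris-Cl pH 8.0, 100 mM NaCl, with 3× molar excess test compound and SYPRO Orange (20× working). Heated 20–90 °C at 1 °C/min. ΔTm = Tm − T0 against a water control; means of 3–6 independent experiments ± SE.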
# [15] = biological target: T2, Hepatocyte nuclear factor 4-alpha (Homo sapiens); experiment: Agonist activity at human full length HNF4alpha nuclear receptor expressed in human HepG2/C3A cells co-transfected with LexADBD assessed as increase in transcriptional activity at 6.2 uM by beta-galactosidase one hybrid assay relative to control; assay type: functional, cell-based
SMILES,pIC50 [1],pEC50 [2],fold change (FC) [4],further results
NC(=O)c1cc2c(ccc3ccccc32)o1,< 5.30,< 4.00,–,fold change (FC) [3]: 2
COc1ccc2ccc3oc([N+](=O)[O-])cc3c2c1,5.64,5.63,7.97,–
COc1ccc2c(ccc3oc([N+](=O)[O-])cc32)c1,5.65,5.59,8.05,Activity [5]: inactive; Activity [6]: inactive
O=[N+]([O-])c1cc2c(ccc3ccccc32)o1,5.60,5.68,–,fold change (FC) [7]: 4.46
O=[N+]([O-])c1oc2ccc3ccccc3c2c1CCO,5.69,5.91,–,fold change (FC) [7]: 4.58
COc1cc2ccccc2c2cc([N+](=O)[O-])oc12,5.36,5.83,6.6,Activity [8]: inactive; Activity [9]: inactive; Activity [10]: inactive
Cc1c([N+](=O)[O-])oc2ccc3ccccc3c12,< 5.30,5.89,–,Activity [11]: Dose-dependent effect; Activity [12]: Dose-dependent effect; fold change (FC) [13]: 5.51
O=[N+]([O-])c1cc2c(ccc3cc(O)ccc32)o1,5.30,5.71,–,ΔTm [14]: 0.84 °C; fold change (FC) [15]: 11.1

# Reference: ChEMBL document CHEMBL1152585, “Identification of small molecule regulators of the nuclear receptor HNF4alpha based on naphthofuran scaffolds” (Bioorg Med Chem, 2009)
